In ChEMBL document CHEMBL1150426, “New C5-alkylated indolobenzazepinones acting as inhibitors of tubulin polymerization: cytotoxic and antitumor activities” (J Med Chem, 2008):

Experiments:
KB = assay: Cytotoxicity against human KB cells after 72 hrs; format: functional, cell-based
Outline: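 KB cells in EMEM (4.5 g/L glucose, 10% FCS, 1% glutamine) seeded 5 × 10³/well, dosed after 24 h with compound in DMSO (<0.1%). 72 h exposure, then resazurin 2 h; fluorescence ex 560/em 590 nm. IC50 = 50% fluorescence decrease versus untreated; triplicate.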

[1] = Inhibition of sheep brain tubulin polymerization; set-up: species or system Ovis aries
Outline: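 Sheep brain tubulin (about 2–3 mg/mL), purified by two assembly–disassembly cycles, in 0.1 M MES, 0.5 mM MgCl₂, 1 mM EGTA, 1 mM GTP, pH 6.6. Assembly followed by turbidity at 350 nm, 37 °C.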

B16-F10 = assay: Antiproliferative activity against mouse B16F10 cells after 72 hrs; format: functional, cell-based; details: B16-F10, 72 h
Outline: (§1)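 Cells were seeded at 5 × 10³ per well and cultured for 24 h. Test compound in DMSO (under 0.1%) was then added for 72 h. Resazurin was added for 2 h, and fluorescence was read at ex 560 nm / em 590 nm. IC50 was taken as the concentration giving a 50% fall in fluorescence versus untreated cells. Runs were done in triplicate.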

A549 = assay: Antiproliferative activity against human A549 cells after 72 hrs; format: functional, cell-based; details: A549, 72 h; outline: as §1
MDA-MB-435 = assay: Antiproliferative activity against human MDA-MB-435 cells after 72 hrs; format: functional, cell-based; details: MDA-MB-435, 72 h; outline: as §1
MDA-MB-231 = assay: Antiproliferative activity against human MDA-MB-231 cells after 72 hrs; format: functional, cell-based; details: MDA-MB-231, 72 h; outline: as §1
HCT-116 = assay: Antiproliferative activity against human HCT116 cells after 72 hrs; format: functional, cell-based; details: HCT-116, 72 h; outline: as §1
[2] = Antitumor activity against human U87 tumor transplanted in chick chorio-allantoic membrane assessed as reduction of tumor volume at 100 uM after 4 days; format: functional, U-87MG ATCC; set-up: scale not given: the % may be the effect or the level left
Outline: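 On embryonic day 10, 5 × 10⁶ U87 glioma cells were placed on the chick CAM. On day 2 of tumor growth, size-matched tumors were split into groups. From day 3 to day 6, 20 µL of compound at 100 µM was applied locally once daily, and controls got solvent. Volume was calculated as V = 4/3πr³ with r = 1/2√(length × width), using six tumors per group.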

IC50 [1] [nM] | Compound | IC50 (KB) [nM] | further results
 | CC1NCc2[nH]c3ccccc3c2-c2ccccc21 (racemic) | 12000 | 
 | C[C@H]1NC(=O)c2[nH]c3ccccc3c2-c2ccccc21 | 340 | 
3600 | CCC1NC(=O)c2[nH]c3ccc(F)cc3c2-c2ccccc21 (racemic) | 500 | 
 | O=C1NCc2ccccc2-c2c1[nH]c1ccccc21 | 550 | 
1900 | C[C@@H]1NC(=O)c2[nH]c3ccccc3c2-c2ccccc21 | 80 | 
 | CC1NC(=O)c2c(c3ccccc3n2C)-c2ccccc21 (racemic) | 7000 | 
1800 | CC[C@H]1NC(=O)c2[nH]c3ccccc3c2-c2ccccc21 | 35 | 
 | CC1NC(=S)c2[nH]c3ccccc3c2-c2ccccc21 (racemic) | 360 | 

Compound | IC50 [1] [nM] | IC50 (KB) [nM] | further results
COc1cc2c(c(OC)c1OC)-c1ccc(O)cc1[C@@H](NC(C)=O)CC2 [N-ACETYLCOLCHINOL] | 3000 | 75 | IC50 (B16-F10): 72 nM; IC50 (A549): 250 nM; IC50 (MDA-MB-435): 140 nM; IC50 (MDA-MB-231): 700 nM; IC50 (HCT-116): 100 nM; Activity [2]: 42%
